ChEMBL document CHEMBL5046273, “Development of a Novel, Small-Molecule Brain-Penetrant Histone Deacetylase Inhibitor That Enhances Spatial Memory Formation in Mice” (J Med Chem, 2022)
The source made the active and inactive calls. No cut-off for these calls is given here.

What was measured:
Histone deacetylase 2 [1] = molecular target: T1, Histone deacetylase 2 (Homo sapiens, UniProt Q92769); test: Inhibition of recombinant human full-length HDAC2 incubated for 10 mins by Glo-luminescence assay
T1 sequence (Q92769 whole entry): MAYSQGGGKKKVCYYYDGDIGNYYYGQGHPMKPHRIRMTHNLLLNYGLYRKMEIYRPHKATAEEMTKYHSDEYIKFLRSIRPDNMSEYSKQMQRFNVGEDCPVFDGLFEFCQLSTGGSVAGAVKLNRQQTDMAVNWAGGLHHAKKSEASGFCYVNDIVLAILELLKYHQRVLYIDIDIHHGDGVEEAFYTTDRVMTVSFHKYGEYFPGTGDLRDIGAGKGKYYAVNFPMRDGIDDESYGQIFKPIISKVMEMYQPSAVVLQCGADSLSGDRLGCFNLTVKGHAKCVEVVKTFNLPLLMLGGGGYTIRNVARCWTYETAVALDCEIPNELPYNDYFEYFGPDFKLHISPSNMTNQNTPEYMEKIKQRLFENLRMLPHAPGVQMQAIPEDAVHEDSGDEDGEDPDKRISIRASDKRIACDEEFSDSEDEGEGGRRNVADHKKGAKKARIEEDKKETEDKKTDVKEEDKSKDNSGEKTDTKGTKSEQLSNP
Summary of the method: (§1)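 Compounds were serially diluted and incubated with enzyme for 10 min. HDAC-Glo I/II substrate/developer was then added, and luminescence read after 40 min at 23 °C. IC50 from four-parameter fits from two independent titrations, mean ± SD.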

Histone deacetylase 2 [2] = molecular target: T1, Histone deacetylase 2; test: Inhibition of recombinant human full-length HDAC2 preincubated for 20 mins with DTT followed by enzyme addition and measured after 10 mins by Glo-luminescence assay; summary of the method: as §1
DU-145 = test: Cytotoxicity against human DU-145 cells assessed as reduction in cell viability at 5 to 10 nM incubated for 48 hrs by MTT assay; type: functional, cell-based; details: dose 5-10 nM
Summary of the method: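 DU145 cells in DMEM with 10% FBS were seeded at 14 000 cells/well and allowed to adhere for 24 h. Test agents were diluted from 10 mM DMSO stocks (100, 50, 25 µM; 10, 5, 1.25 nM) and applied in triplicate for 48 h at 37 °C, 5% CO2, with DMSO as vehicle. Read-out was 250 µg/mL MTT for 4 h, DMSO solubilization, and A570 with 690 nm reference. Values normalized to DMSO.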

Histone deacetylase 1 = Histone deacetylase 1 (Homo sapiens, UniProt Q13547); test: Inhibition of HDAC1 in human DU-145 cells assessed as increase in histone H3 acetylation after 24 hrs by immunofluorescence microscopy; type: cell-based
Sequence of Histone deacetylase 1 (Q13547 whole entry): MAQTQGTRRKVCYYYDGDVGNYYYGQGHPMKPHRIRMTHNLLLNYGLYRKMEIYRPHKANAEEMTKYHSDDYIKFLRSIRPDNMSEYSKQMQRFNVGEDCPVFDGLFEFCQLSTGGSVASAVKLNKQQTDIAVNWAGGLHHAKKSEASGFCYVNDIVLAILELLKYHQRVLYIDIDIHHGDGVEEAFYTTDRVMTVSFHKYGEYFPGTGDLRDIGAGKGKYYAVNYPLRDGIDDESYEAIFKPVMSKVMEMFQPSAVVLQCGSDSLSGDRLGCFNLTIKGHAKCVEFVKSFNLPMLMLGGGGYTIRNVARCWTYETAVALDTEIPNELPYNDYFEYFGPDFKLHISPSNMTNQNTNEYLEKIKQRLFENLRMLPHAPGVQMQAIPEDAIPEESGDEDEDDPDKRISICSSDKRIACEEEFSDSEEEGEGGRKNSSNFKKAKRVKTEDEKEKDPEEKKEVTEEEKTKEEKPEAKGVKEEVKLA

[3] = Toxicity in ip dosed BALB/c mouse assessed as maximum tolerated dose measured after 2 weeks; type: organism-based; details: BALB/c, in vivo
Summary of the method: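 Healthy BALB/c mice, compound in 20% DMSO/saline, single i.p. dose. One mouse each at 200, 100 and 50 mg/kg, then 25, 12.5 and 6.25 mg/kg if needed, repeated until a tolerated dose was found. Last test repeated once. Mice weighed daily for 8 days; euthanized at >20% weight loss or overt toxicity. Morbidity/mortality followed over 2 weeks; triplicate experiments.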

[4] = molecular target: Histone deacetylase (Homo sapiens) (UniProt Q13547+O15379+Q9UBN7+Q92769+Q9UQL6+Q8WUI4+Q9BY41+Q96DB2+P56524+Q9UKV0+Q969S8); details: DU-145, dose 10.0 nM, time 24.0 hrs

Row | IC50 (Histone deacetylase 2 [1]) [µM] | IC50 (Histone deacetylase 2 [2]) [µM] | Structure (SMILES) | Activity (DU-145) | IC50 (Histone deacetylase 1) [µM] | MTD at 336 h [3] [mg/kg] | inhibition [4]
1 | 140 | 11 | CCCC[C@@H](NC(=O)CC(O)/C=C/CCSSCC/C=C/C(O)CC(=O)N[C@H](CCCC)C(=O)O)C(=O)O (stereo partly drawn) |  |  |  | 
2 | 140 | 28 | O=C(O)CC(O)/C=C/CCSSCC/C=C/C(O)CC(=O)O (stereo not drawn) |  |  |  | 
3 |  |  | C/C=C1\NC(=O)[C@H]2CSSCC/C=C/[C@H](CC(=O)N[C@H](C(C)C)C(=O)N2)OC(=O)[C@H](C(C)C)NC1=O [ROMIDEPSIN] | Active | 0.0014 | > 200 | Active
